We go through 1 molecule from ChEMBL document CHEMBL3621102, “Structure-activity study of quinazoline derivatives leading to the discovery of potent EGFR-T790M inhibitors” (Eur J Med Chem, 2015).

The source made the active and inactive calls. The calls are words filed in the database; no cut-off is given here.

A short description of data set [1]: Elimination half-life in Sprague-Dawley rat at 1 mg/kg, iv incubated for 24 hrs by LC/MS/MS method. As to conditions: in vivo, read-out: beta t1/2 (converted). Type of data set: ADME, organism-based. In outline:
(§1)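 Male Sprague-Dawley rats (n = 3) dosed once at 1 mg/kg iv via tail vein, or once at 5 mg/kg by oral gavage, using the same formulation. Serial blood samples were taken over 24 h. Plasma levels were measured by LC/MS/MS (C18 column, 10 mM ammonium formate-0.1% formic acid water/methanol 10/90, ESI positive). Parameters were derived by noncompartmental analysis.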

Data set [2] in a line: Clearance in Sprague-Dawley rat at 1 mg/kg, iv incubated for 24 hrs by LC/MS/MS method. Type of data set: ADME, organism-based. As to conditions: in vivo. The method, boiled down:
as §1

Data set [3] relates to Mus musculus. Briefly: Toxicity in NCI-H1975 xenografted BALB/c mouse assessed as induction of eye diseases at 13 mg/kg po, qd for 21 days. As to conditions: in vivo, 504 h. Type of data set: organism-based. In outline: (§2)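 Athymic mice bearing subcutaneous right-flank xenografts (2 × 10⁶ cells, dosed at 100–300 mm³; n = 6 per group; vehicle controls). Health was observed daily and body weight measured on indicated days. Body weight change (%) = (Wt/W0 − 1) × 100 against predosing weight, given as group mean ± SEM.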

The test system of the next data set is HCC827. In words: Antitumor activity against human HCC827 cells xenografted in BALB/c mouse assessed as tumor growth inhibition at 5 mg/kg po, qd for 12 days. Type of data set: functional, organism-based. The method, boiled down:
(§3)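 Athymic mice received 2 × 10⁶ tumour cells subcutaneously in the right flank. At 100–300 mm³ they were randomised to control and treatment groups (n = 6); controls received vehicle alone. Tumour volume = length × width²/2 and RTV = Vt/V0.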
In general terms: Xenograft models place foreign cells or tissue in a host animal.

In data set [4] the test system is Mus musculus. In words: Toxicity in human A431 cells xenografted BALB/c mouse assessed as induction of eye diseases at 5 and 10 mg/kg po, qd for 18 days. Type of data set: organism-based, A-431. As to conditions: in vivo, 432 h. In outline: as §2
A short description of data set [5]: Bioavailability in Sprague-Dawley rat at 1 mg/kg, iv incubated for 24 hrs by LC/MS/MS method. Type of data set: ADME, organism-based. As to conditions: in vivo. In outline: as §1
For data set [6], the system named is Mus musculus. In words: Toxicity in human A431 cells xenografted BALB/c mouse assessed as body weight loss at 5 and 10 mg/kg po, qd for 18 days. Format: organism-based, A-431. Conditions: in vivo, 432 h. The method, boiled down: as §2
The subject of data set [7] is A-431. In words: Antitumor activity against human A431 cells xenografted in BALB/c mouse assessed as tumor growth inhibition at 10 mg/kg po, qd for 18 days. Format: functional, organism-based. In outline: as §3
Data set [8] relates to Mus musculus. Briefly: Toxicity in human HCC827 cells xenografted BALB/c mouse assessed as induction of eye disease at 5 mg/kg po, qd for 12 days. As to conditions: in vivo, 288 h. Format: organism-based. The method, boiled down:
as §2

Data set [9] deals with Epidermal growth factor receptor (Homo sapiens, UniProt P00533). Briefly: Inhibition of EGFR (unknown origin) by ELISA method. In general terms: In an ELISA, binding on a coated surface is turned into a signal by an enzyme label.
Chain of Epidermal growth factor receptor (P00533 whole entry): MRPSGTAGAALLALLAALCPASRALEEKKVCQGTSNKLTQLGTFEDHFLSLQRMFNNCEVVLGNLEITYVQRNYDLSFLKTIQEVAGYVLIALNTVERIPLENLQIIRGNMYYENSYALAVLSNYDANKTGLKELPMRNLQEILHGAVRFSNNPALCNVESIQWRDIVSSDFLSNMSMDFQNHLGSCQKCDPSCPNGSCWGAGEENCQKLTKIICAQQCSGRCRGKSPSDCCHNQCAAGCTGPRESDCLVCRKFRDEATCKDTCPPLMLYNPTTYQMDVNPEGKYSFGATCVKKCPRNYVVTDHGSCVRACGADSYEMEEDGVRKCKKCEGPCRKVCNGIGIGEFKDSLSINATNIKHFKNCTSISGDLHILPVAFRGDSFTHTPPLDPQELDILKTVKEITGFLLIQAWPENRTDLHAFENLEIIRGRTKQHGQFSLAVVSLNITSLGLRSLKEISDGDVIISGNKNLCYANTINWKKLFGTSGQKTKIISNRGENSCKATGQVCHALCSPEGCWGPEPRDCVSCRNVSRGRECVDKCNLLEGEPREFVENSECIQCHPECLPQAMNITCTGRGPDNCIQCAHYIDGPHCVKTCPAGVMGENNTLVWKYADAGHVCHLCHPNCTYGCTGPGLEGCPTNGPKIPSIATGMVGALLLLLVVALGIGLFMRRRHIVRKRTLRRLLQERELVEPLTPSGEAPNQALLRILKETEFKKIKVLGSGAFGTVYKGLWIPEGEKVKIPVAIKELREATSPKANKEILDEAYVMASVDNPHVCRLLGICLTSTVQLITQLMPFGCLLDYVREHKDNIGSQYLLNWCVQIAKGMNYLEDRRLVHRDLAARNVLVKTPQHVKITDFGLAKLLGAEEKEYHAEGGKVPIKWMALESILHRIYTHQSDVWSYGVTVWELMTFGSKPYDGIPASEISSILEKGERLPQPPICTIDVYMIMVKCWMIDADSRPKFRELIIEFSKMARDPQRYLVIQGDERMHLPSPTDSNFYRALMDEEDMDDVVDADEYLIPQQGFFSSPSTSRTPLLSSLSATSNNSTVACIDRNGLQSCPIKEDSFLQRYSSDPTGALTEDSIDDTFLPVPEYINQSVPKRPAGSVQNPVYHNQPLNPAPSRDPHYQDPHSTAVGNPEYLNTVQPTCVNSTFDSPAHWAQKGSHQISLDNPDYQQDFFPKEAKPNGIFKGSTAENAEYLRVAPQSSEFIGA
Data set [10] can be described thus: AUC (0 to infinity) in Sprague-Dawley rat at 1 mg/kg, iv by LC/MS/MS method. Format: ADME, organism-based. On the set-up: dose 1 mg/kg, time infinity, route intravenous. As to conditions: in vivo. In outline: as §1
Data set [11] in a line: Apparent volume of distribution in Sprague-Dawley rat at 1 mg/kg, iv incubated for 24 hrs by LC/MS/MS method. Format: ADME, organism-based. As to conditions: in vivo, read-out: Vd(app). In outline:
as §1

The subject of data set [12] is Mus musculus. In words: Toxicity in NCI-H1975 xenografted BALB/c mouse assessed as induction of eye diseases at 20 mg/kg po, qd for 21 days. As to conditions: in vivo, 504 h. Format: organism-based. The method, boiled down: as §2
The subject of data set [13] is Mus musculus. In words: Toxicity in NCI-H1975 xenografted BALB/c mouse assessed as induction of exfoliative skin disorders at 20 mg/kg po, qd for 21 days. Type of data set: organism-based. As to conditions: in vivo, 504 h. The method, boiled down:
as §2

For data set [14], the system named is NCI-H1975. In words: Antiproliferative activity against human NCI-H1975 cells assessed as growth inhibition. Format: functional. In outline:
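NCI-H1975 cells were grown in RPMI with 1 mM sodium pyruvate, 10% FBS and 1% penicillin-streptomycin, under humidified 5% CO₂ at 37 °C. Growth inhibition was read as GI₅₀.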

The subject of data set [15] is A-431. In words: Antitumor activity against human A431 cells xenografted in BALB/c mouse assessed as tumor growth inhibition at 5 mg/kg po, qd for 18 days. Format: functional, organism-based. The method, boiled down:
as §3

Data set [16] can be described thus: AUC (0 to 24 hrs) in Sprague-Dawley rat at 1 mg/kg, iv by LC/MS/MS method. More on the design: time < 24 hr, dose 1 mg/kg, route intravenous. Conditions: in vivo. Type of data set: ADME, organism-based. The method, boiled down: as §1
Data set [17] deals with Mus musculus. Briefly: Toxicity in NCI-H1975 xenografted BALB/c mouse assessed as body weight change at 13 mg/kg po, qd for 21 days. Format: organism-based. Conditions: in vivo, 504 h. The method, boiled down: as §2
Data set [18] deals with Mus musculus. In words: Toxicity in human A431 cells xenografted BALB/c mouse assessed as induction of exfoliative skin disorders at 5 and 10 mg/kg po, qd for 18 days. Conditions: in vivo, 432 h. Type of data set: organism-based, A-431. The method, boiled down: as §2
Data set [19] has as its system Mus musculus. Briefly: Toxicity in NCI-H1975 xenografted BALB/c mouse assessed as induction of exfoliative skin disorders at 13 mg/kg po, qd for 21 days. Format: organism-based. As to conditions: in vivo, 504 h. In outline:
as §2

The nature of data set [20]: Mean residence time in Sprague-Dawley rat at 1 mg/kg, iv incubated for 24 hrs by LC/MS/MS method. Type of data set: ADME, organism-based. As to conditions: in vivo. In outline:
as §1

For data set [21], the system named is NCI-H1975. In words: Antitumor activity against human NCI-H1975 cells xenografted in BALB/c mouse assessed as tumor growth inhibition at 13 mg/kg po, qd for 21 days. Format: functional, organism-based. The method, boiled down:
as §3

Data set [22] has as its system Mus musculus. Briefly: Toxicity in human HCC827 cells xenografted BALB/c mouse assessed as induction of exfoliative skin disorders at 5 mg/kg po, qd for 12 days. Type of data set: organism-based. As to conditions: in vivo, 288 h. The method, boiled down: as §2
Data set [23] concerns Mus musculus. In words: Toxicity in human HCC827 cells xenografted BALB/c mouse assessed as body weight loss at 5 mg/kg po, qd for 12 days. Type of data set: organism-based. Conditions: in vivo, 288 h. In outline:
as §2

Usually clearance stands for the volume of plasma or blood freed of the substance per unit of time. Lower therefore signals inefficient removal. A word on the bioavailability: it is dose-corrected exposure relative to a reference, in per cent. Higher therefore signals good availability. Broadly, the IC50 is the concentration that gives 50% inhibition. Higher therefore signals weaker potency in that assay. Broadly, the AUC(0-inf) is the area under the concentration-time curve extrapolated to infinity. Lower therefore signals less exposure. As a reminder, the GI50 is the concentration that inhibits growth by half. By AUC(0-t) is commonly meant the area under the concentration-time curve up to a stated or last time point. Higher therefore signals high exposure. By MRT is commonly meant the average time that molecules of a dose stay in the body. In the case of `O=C(/C=C/CNC1CC1)Nc1cc2c(Nc3ccc(F)c(Cl)c3)ncnc2cc1O[C@H]1CCOC1`, in data set [1], the half-life is 3.15 h. Further, the clearance in data set [2] was 1.54 L/h/kg. Also, the Activity result in the data set with Mus musculus [3], in the data set on Mus musculus [4], with Mus musculus [6], in the data set with Mus musculus [8], with Mus musculus [12] and with Mus musculus [13] was “Non-toxic” throughout. Further, the Activity result in the data set with Mus musculus [17], in the data set on Mus musculus [18], in the data set with Mus musculus [19], in the data set on Mus musculus [22] and in the data set with Mus musculus [23] was “Non-toxic” in each case. The TGI entry with HCC827, with A-431 [7] and in the data set with NCI-H1975 [21] was “Active” each time. The molecule further yielded a bioavailability in data set [5] of 83.5%. The half-maximal inhibitory concentration (IC50) in data set [9] stood at 6.5 nM. In [10], this molecule gave an AUC(0-inf) of 0.662 µg·h/mL. In addition, the Vd in data set [11] was found to be 3.82 L/kg. The GI50 in the data set with NCI-H1975 [14] came out at 10.2 nM. In addition, the TGI entry in the data set on A-431 [15] is “inactive”. The molecule further yielded an AUC(0-t) at 24 h in data set [16] of 0.66 µg·h/mL. In data set [20], the MRT turned out to be 3.88 h.
